The source made the active and inactive calls. The rule behind the calls is not given here.
How the values were obtained:
Caco-2 [1] = test: Inhibition of IL1beta/TNFalpha-stimulated MMP-9 secretion in human Caco2 cells at 10 uM after 24 hrs by densitometric analysis; type: functional, cell-based
Procedure, shortened: (§1)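 Near-confluent (~75%) Caco-2 switched to serum-free medium, pretreated 30 min with compound (10 μM, DMSO <1%), then TNF-α and IL-1β 10 ng/mL for 24 h at 37 °C. Cleared supernatants normalized by Bradford protein, run on 2% gelatin SDS-PAGE, Triton washed, developed 48 h at 37 °C in Tris pH 7.5/CaCl2 buffer, Coomassie stained; lysis bands quantified by densitometry as % of cytokine-only control.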

[2] = Cytotoxicity against human Caco2 cells assessed as inhibition of cell viability at 12.5 uM after 24 hrs by MTT assay; type: cell-based; conditions: Caco-2 cells, read-out: INH
Procedure, shortened: (§2)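 Cells seeded (Caco-2 8 × 10³/well, HT1080 12 × 10⁴/well), grown to 70% confluence, serum-starved 1 h, then exposed to compound at 0.1−200 μM (eight levels) serum-free for 24 h. MTT 0.5 mg/mL for 3 h at 37 °C, formazan dissolved in DMSO, OD 540 nm; viability as % of untreated. CC50 from sigmoidal fits; three experiments, triplicate wells.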

Caco-2 [3] = test: Induction of nitrite release in human Caco2 cells at 10 uM after 24 hrs by Griess assay; type: functional, cell-based
Procedure, shortened: (§3)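 Compounds incubated 24 h with Caco-2 monolayers at 200 or 10 μM (n = 3). Supernatant nitrite read by Griess reaction (sulfanilamide 2% plus N-1-naphthylethylenediamine) at 4 °C, 45 min shaking, A540; nitrate measured after VCl3 reduction. Quantified against sodium nitrite/nitrate standards 3−200 μM; NOx = nitrite + nitrate.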

Caco-2 [4] = test: Induction of apoptosis in human Caco2 cells assessed as increase in apoptotic cell population at 10 uM after 24 hrs by Annexin V FITC staining based flow cytometry; conditions: caco-2, 24 h
Procedure, shortened: (§4)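 Cells at 80% confluence in T25 flasks treated 24 h serum-free with compound (10 μM); vehicle-only controls. Cells washed in Hepes pH 7.4/NaCl/CaCl2 binding buffer, double-stained with Annexin V-FITC and propidium iodide 15 min at room temperature in dark, read by flow cytometry within 5 min; expressed as % of control fluorescence.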

[5] = Cytotoxicity against human Caco2 cells assessed as cell viability after 24 hrs by MTT assay; type: cell-based; conditions: Caco-2 cells; procedure, shortened: as §2
HT-1080 [6] = test: Inhibition of PMA-stimulated MMP-9 secretion in human HT1080 cells at 100 uM after 24 hrs by gelatin zymography; type: functional; conditions: for inhibition at 100 µM: HT-1080, 24 h
Procedure, shortened: (§5)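 HT1080 at ~75% confluence switched to serum-free medium, pretreated 3 h with compound (100 μM; DMSO ≤0.1%), then PMA 10 μM for 24 h at 37 °C. Cleared supernatants loaded at equal protein on 2% gelatin SDS-PAGE, Triton washed, developed 48 h at 37 °C in Tris pH 7.5/CaCl2 buffer, Coomassie stained; gelatinolytic bands quantified by densitometry relative to stimulated control.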

Caco-2 [7] = test: Induction of nitrite release in human Caco2 cells at 200 uM after 24 hrs by Griess assay; type: functional, cell-based; procedure, shortened: as §3
Caco-2 [8] = test: Induction of nitrate release in human Caco2 cells at 10 uM after 24 hrs by Griess assay; type: functional, cell-based; procedure, shortened: as §3
Caco-2 [9] = test: Induction of apoptosis in human Caco2 cells assessed as increase in necrotic cell population at 10 uM after 24 hrs by Annexin V FITC staining based flow cytometry; conditions: caco-2, 24 h; procedure, shortened: as §4
[10] = molecular target: 72 kDa type IV collagenase (Homo sapiens, UniProt P08253); test: Inhibition of p-aminophenylmercuric acetate stimulated human recombinant MMP-2 using (7-methoxycoumarin-4-yl)-acetyl-pro-Leu-Gly-Leu-(3-(2,4-dinitrophenyl)-L-2,3-diaminopropionyl)-Ala-Arg-NH2 as substrate after 45 mins by fluorogenic assay
[11] = molecular target: Matrix metalloproteinase-9 (Homo sapiens, UniProt P14780); test: Inhibition of p-aminophenylmercuric acetate stimulated human recombinant MMP-9 using (7-methoxycoumarin-4-yl)-acetyl-pro-Leu-Gly-Leu-(3-(2,4-dinitrophenyl)-L-2,3-diaminopropionyl)-Ala-Arg-NH2 as substrate after 45 mins by fluorogenic assay
[12] = Cytotoxicity against human HT1080 cells assessed as cell viability after 24 hrs by MTT assay; type: cell-based; conditions: HT-1080 cells; procedure, shortened: as §2
Caco-2 [13] = test: Inhibition of HGF stimulated human Caco2 cells migration through matrigel membrane at 100 nM by staining based light microscopic analysis; type: functional
Procedure, shortened: (§6)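 Matrigel-coated invasion chamber inserts, 8 μm pore membrane, 0.5 mL of 2 × 10⁵ Caco-2 cells/mL; stimulated with HGF (100 or 500 ng/mL) or PMA (10 μM) with compound (100 nM or 10 μM); 48 h invasion at 37 °C, 5% CO2. Non-invading cells swabbed off, lower-surface cells Diff-Quik stained and counted by light microscopy; normalized to stimulated control; duplicates.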

HT-1080 [14] = test: Inhibition of PMA-stimulated MMP-2 secretion in human HT1080 cells at 100 uM after 24 hrs by gelatin zymography; type: functional, cell-based; procedure, shortened: as §5
HT-1080 [15] = test: Induction of apoptosis in human HT1080 cells assessed as increase in necrotic cell population at 10 uM after 24 hrs by Annexin V FITC staining based flow cytometry; conditions: ht-1080, 24 h; procedure, shortened: as §4
Caco-2 [16] = test: Inhibition of IL1beta/TNFalpha-stimulated MMP-2 secretion in human Caco2 cells at 10 uM after 24 hrs by densitometric analysis; type: functional, cell-based; procedure, shortened: as §1
Caco-2 [17] = test: Induction of nitrate release in human Caco2 cells at 200 uM after 24 hrs by Griess assay; type: functional, cell-based; procedure, shortened: as §3
HT-1080 [18] = test: Induction of apoptosis in human HT1080 cells assessed as increase in apoptotic cell population at 10 uM after 24 hrs by Annexin V FITC staining based flow cytometry; conditions: ht-1080, 24 h; procedure, shortened: as §4
[19] = Cytotoxicity against human Caco2 cells assessed as inhibition of cell viability at 100 uM after 24 hrs by MTT assay; type: cell-based; conditions: Caco-2 cells, read-out: INH; procedure, shortened: as §2
Caco-2 [20] = test: Inhibition of PMA-stimulated human Caco2 cells migration through matrigel membrane at 10 uM after 48 hrs by light microscopic analysis; type: functional; conditions: Caco-2, 48 h; procedure, shortened: as §6
Caco-2 [21] = test: Inhibition of HGF-stimulated human Caco2 cells invasion at 10 uM by light microscopic analysis; type: functional; procedure, shortened: as §6
[22] = Cytotoxicity against human HT1080 cells assessed as inhibition of cell viability at 100 uM after 24 hrs by MTT assay; type: cell-based; conditions: HT-1080 cells, read-out: INH; procedure, shortened: as §2
[23] = Cytotoxicity against human Caco2 cells assessed as inhibition of cell viability at 200 uM after 24 hrs by MTT assay; type: cell-based; conditions: Caco-2 cells, read-out: INH; procedure, shortened: as §2
[24] = Cytotoxicity against human Caco2 cells assessed as inhibition of cell viability at 2.5 uM after 24 hrs by MTT assay; type: cell-based; conditions: Caco-2 cells, read-out: INH; procedure, shortened: as §2

Chain of 72 kDa type IV collagenase (P08253 whole entry): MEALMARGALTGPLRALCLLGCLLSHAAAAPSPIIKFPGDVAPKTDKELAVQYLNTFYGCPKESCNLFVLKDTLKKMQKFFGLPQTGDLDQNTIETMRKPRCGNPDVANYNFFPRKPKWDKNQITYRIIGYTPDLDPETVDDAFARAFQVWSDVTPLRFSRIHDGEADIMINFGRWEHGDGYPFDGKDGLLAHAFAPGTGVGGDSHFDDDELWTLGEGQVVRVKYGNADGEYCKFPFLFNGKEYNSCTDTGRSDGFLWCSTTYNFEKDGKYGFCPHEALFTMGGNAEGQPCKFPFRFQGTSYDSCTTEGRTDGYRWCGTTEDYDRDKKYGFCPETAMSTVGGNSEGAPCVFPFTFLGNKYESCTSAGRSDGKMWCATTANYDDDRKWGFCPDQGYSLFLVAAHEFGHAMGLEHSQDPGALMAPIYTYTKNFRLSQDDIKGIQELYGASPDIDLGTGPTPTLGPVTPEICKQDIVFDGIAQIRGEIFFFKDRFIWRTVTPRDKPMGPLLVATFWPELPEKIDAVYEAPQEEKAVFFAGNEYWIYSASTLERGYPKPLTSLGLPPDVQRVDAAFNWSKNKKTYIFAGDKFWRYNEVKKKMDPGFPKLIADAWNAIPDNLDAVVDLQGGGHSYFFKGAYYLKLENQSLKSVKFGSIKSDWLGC
Chain of Matrix metalloproteinase-9 (P14780 whole entry): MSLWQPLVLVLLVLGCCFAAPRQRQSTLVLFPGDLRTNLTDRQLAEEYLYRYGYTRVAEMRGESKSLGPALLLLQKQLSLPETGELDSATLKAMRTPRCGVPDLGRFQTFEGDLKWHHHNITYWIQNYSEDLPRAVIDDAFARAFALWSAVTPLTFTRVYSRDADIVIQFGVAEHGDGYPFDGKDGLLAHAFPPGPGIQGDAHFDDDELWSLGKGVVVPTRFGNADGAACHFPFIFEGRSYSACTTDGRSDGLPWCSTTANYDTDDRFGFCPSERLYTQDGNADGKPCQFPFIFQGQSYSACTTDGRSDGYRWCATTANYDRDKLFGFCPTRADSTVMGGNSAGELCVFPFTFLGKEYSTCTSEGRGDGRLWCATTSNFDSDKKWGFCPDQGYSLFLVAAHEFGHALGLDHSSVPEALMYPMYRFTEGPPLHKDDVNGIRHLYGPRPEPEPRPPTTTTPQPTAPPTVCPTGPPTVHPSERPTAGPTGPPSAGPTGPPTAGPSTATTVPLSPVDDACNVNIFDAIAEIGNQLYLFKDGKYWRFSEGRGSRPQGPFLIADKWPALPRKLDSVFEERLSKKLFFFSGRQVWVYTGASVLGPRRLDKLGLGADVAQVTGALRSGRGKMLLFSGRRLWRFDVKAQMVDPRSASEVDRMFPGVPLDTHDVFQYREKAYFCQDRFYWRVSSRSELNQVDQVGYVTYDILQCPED

SMILES | inhibition (Caco-2 [1]) | Activity (Caco-2 [4]) | CC50 at 24 h [5] [nM] | inhibition at 100 µM (HT-1080 [6]) [%] | Activity (Caco-2 [7]) | Activity (Caco-2 [9]) | IC50 [10] [nM] | IC50 [11] [nM] | CC50 at 24 h [12] [nM] | inhibition at 0.1 µM (Caco-2 [13]) [%] | inhibition (HT-1080 [14]) | Activity (HT-1080 [15]) | inhibition (Caco-2 [16]) | Activity (Caco-2 [17]) | Activity (HT-1080 [18]) | also measured
O=C1NC(=O)C(c2ccc(Oc3ccccc3)cc2)(N2CCCC(CO[N+](=O)[O-])C2)C(=O)N1 (configuration not stated) | Active | Non-toxic | > 12500 | > 80 | Active | Non-toxic | 179 | 104 | 8100 | 40.7 | Active | Non-toxic | inactive | Active | Non-toxic | cytotoxicity at 24 h, 12.5 µM [2]: 37%; Activity (Caco-2 [3]): inactive; Activity (Caco-2 [8]): inactive
O=C1NC(=O)C(c2ccc(Oc3ccccc3)cc2)(N(CCO[N+](=O)[O-])CCO[N+](=O)[O-])C(=O)N1 | Active | Non-toxic | > 100000 | > 80 | Active | Non-toxic | 328 | 91 | 72000 | 51.4 | Active | Non-toxic | inactive | Active | Non-toxic | cytotoxicity at 24 h, 100 µM [19]: 6%; inhibition at 10 µM (Caco-2 [20]): 43.3%; inhibition at 10 µM (Caco-2 [21]): 51%
CN(CCO)C1(c2ccc(Oc3ccccc3)cc2)C(=O)NC(=O)NC1=O |  |  | 76500 |  |  |  | 24 | 145 | 78500 | 34.4 |  |  |  |  |  | 
O=C1NC(=O)C(c2ccc(Oc3ccccc3)cc2)(N2CCC(CCO)CC2)C(=O)N1 |  |  | 25200 |  |  |  | 10 | 12 | 30100 |  |  |  |  |  |  | 
O=C1NC(=O)C(c2ccc(Oc3ccccc3)cc2)(N2CCN(CCO)CC2)C(=O)N1 |  |  | > 100000 |  |  |  |  |  | > 100000 | 46.3 |  |  |  |  |  | cytotoxicity at 24 h, 100 µM [22]: 33%; cytotoxicity at 24 h, 100 µM [19]: 25%
O=C1NC(=O)C(c2ccc(Oc3ccccc3)cc2)(N2CCC(CCO[N+](=O)[O-])CC2)C(=O)N1 | Active | Non-toxic | > 200000 |  | Active | Non-toxic | 158 | 152 | 78700 |  | Active | Non-toxic | inactive | Active | Non-toxic | inhibition (HT-1080 [6]): Active; cytotoxicity at 24 h, 200 µM [23]: 100%; inhibition at 10 µM (Caco-2 [20]): 44.5%
O=C1NC(=O)C(c2ccc(Oc3ccccc3)cc2)(N2CCC(CO)CC2)C(=O)N1 |  |  | 47800 |  |  |  | 66 | 97 | 66600 | 39 |  |  |  |  |  | 
CN(CCO[N+](=O)[O-])C1(c2ccc(Oc3ccccc3)cc2)C(=O)NC(=O)NC1=O | Active | Non-toxic | > 100000 |  | Active | Non-toxic | 53 | 47.6 | 48500 | 44.6 | Active | Non-toxic | inactive | Active | Non-toxic | inhibition (HT-1080 [6]): Active; cytotoxicity at 24 h, 100 µM [19]: 28%; inhibition (Caco-2 [21]): inactive
O=C1NC(=O)C(c2ccc(Oc3ccccc3)cc2)(N2CCCC(CO)C2)C(=O)N1 (configuration not stated) |  |  | 33100 |  |  |  | 15 | 6.2 | 46400 | 55.3 |  |  |  |  |  | 
O=C1NC(=O)C(c2ccc(Oc3ccccc3)cc2)(N2CCN(CCO[N+](=O)[O-])CC2)C(=O)N1 | Active | Non-toxic | 26000 | > 80 | Active | Non-toxic | 149 | 92 | 12800 | 34.8 | Active | Non-toxic | inactive | Active | Non-toxic | 
O=C1NC(=O)C(c2ccc(Oc3ccccc3)cc2)(N2CCC(CO[N+](=O)[O-])CC2)C(=O)N1 | Active | Non-toxic | > 12500 | > 80 | Active | Non-toxic | 219 | 212 | 11800 | 35.8 | Active | Non-toxic | inactive | Active | Non-toxic | Activity (Caco-2 [3]): inactive; Activity (Caco-2 [8]): inactive; inhibition at 10 µM (Caco-2 [20]): 64.9%; cytotoxicity at 24 h, 2.5 µM [24]: 12%
O=C1NC(=O)C(c2ccc(Oc3ccccc3)cc2)(N(CCO)CCO)C(=O)N1 |  |  | 8200 |  |  |  | 3.8 | 26 | 6800 | 51.2 |  |  |  |  |  | 
